Measurements from ChEMBL document CHEMBL1142013, “Tryptamine and homotryptamine-based sulfonamides as potent and selective inhibitors of 15-lipoxygenase” (Bioorg Med Chem Lett, 2005).

Experiments:
[1] = molecular target: T1, Polyunsaturated fatty acid lipoxygenase ALOX15 (Oryctolagus cuniculus, UniProt P12530); experiment: Inhibitory concentration against rabbit reticulocyte 15-lipoxygenase with substrate arachidonic acid
T1 sequence (P12530 whole entry): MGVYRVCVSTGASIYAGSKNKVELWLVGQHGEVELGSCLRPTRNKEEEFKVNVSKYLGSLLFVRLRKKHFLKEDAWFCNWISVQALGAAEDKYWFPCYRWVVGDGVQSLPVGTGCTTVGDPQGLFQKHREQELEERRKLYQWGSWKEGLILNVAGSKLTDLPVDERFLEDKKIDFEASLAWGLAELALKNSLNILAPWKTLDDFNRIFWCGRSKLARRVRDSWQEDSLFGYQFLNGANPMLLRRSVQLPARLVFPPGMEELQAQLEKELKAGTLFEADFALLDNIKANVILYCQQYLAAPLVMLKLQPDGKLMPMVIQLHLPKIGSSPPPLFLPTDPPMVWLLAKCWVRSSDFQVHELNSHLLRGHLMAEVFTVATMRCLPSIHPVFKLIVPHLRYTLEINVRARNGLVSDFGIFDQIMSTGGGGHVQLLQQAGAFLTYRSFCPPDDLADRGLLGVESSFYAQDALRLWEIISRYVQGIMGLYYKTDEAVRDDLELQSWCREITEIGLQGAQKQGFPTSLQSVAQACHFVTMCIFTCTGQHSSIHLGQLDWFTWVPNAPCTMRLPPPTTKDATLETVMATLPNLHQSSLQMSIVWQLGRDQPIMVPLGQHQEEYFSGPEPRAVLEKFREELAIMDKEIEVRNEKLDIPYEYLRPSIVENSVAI
Method in brief: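 Purified rabbit reticulocyte 15-LO, isolated from phenylhydrazine-treated rabbits, with arachidonic acid as the substrate. IC50 comes from a colorimetric read-out in which the 15-HPETE product oxidizes Fe²⁺ under mildly acidic conditions. Many values were also verified by the spectrophotometric diene-formation rate (A₂₃₄).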

[2] = molecular target: T1, Polyunsaturated fatty acid lipoxygenase ALOX15; experiment: Inhibitory concentration against isolated rabbit reticulocyte 15-lipoxygenase measured in the presence of linoleic acid
Method in brief: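 15-LO was purified from reticulocytes of phenylhydrazine-treated rabbits. Linoleic acid was the substrate. In a colorimetric assay, the 13-HPODE product oxidizes Fe²⁺ under mildly acidic conditions, and IC50 is derived from this. Many values were also checked spectrophotometrically by the rate of diene formation (A₂₃₄).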

[3] = molecular target: T2, Polyunsaturated fatty acid 5-lipoxygenase (Homo sapiens, UniProt P09917); experiment: Inhibitory concentration against human 5-lipoxygenase
T2 sequence (P09917 whole entry): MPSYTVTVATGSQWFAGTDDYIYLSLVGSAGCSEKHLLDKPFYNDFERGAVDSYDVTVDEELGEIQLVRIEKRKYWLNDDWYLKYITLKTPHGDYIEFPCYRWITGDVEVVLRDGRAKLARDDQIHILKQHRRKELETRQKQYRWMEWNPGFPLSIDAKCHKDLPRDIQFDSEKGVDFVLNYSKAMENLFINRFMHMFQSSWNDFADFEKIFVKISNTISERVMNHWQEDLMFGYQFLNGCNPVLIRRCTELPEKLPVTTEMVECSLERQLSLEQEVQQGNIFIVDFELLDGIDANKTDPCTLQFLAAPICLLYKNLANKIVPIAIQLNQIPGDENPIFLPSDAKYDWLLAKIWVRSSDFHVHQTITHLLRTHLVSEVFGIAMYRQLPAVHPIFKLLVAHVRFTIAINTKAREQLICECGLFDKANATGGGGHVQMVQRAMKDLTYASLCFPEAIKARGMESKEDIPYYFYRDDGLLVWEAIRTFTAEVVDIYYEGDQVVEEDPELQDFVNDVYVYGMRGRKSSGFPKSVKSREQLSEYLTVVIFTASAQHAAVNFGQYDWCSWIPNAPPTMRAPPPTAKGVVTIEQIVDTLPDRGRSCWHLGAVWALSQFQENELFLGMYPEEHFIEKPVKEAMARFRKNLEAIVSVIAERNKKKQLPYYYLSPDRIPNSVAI
Method in brief: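 Recombinant human 5-LO enzyme. Inhibition was followed by oxidation of arachidonic acid as the substrate. IC50 values were determined.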

[4] = molecular target: T3, Polyunsaturated fatty acid lipoxygenase ALOX12 (Homo sapiens, UniProt P18054); experiment: Inhibitory concentration against human platelet-derived 12-lipoxygenase
T3 sequence (P18054 whole entry): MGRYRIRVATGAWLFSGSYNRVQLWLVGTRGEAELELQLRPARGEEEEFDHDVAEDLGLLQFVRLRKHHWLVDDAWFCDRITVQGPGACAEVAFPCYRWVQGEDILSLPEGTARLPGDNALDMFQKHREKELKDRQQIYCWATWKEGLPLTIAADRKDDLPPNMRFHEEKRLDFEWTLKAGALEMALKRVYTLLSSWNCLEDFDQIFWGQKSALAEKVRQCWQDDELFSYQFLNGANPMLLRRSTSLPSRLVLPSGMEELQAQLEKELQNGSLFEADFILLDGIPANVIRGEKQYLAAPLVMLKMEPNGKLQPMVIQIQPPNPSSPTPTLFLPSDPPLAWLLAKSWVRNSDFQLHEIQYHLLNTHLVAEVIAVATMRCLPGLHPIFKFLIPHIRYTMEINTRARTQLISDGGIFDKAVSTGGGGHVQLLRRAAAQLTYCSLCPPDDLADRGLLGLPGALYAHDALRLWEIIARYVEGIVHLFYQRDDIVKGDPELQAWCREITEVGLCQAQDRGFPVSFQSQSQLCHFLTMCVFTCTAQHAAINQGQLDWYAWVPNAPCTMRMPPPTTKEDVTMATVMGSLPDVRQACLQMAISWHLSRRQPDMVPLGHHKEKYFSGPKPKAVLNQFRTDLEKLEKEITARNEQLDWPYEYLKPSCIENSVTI

Row | IC50 [1] | IC50 [2] | IC50 [3] | IC50 [4] | SMILES
1 | 4200 nM | 3400 nM |  |  | O=S(=O)(NCCc1c[nH]c2ccccc12)c1ccc(-c2ccccc2)cc1
2 | 460 nM | 920 nM |  |  | Cc1ccccc1-c1ccc(S(=O)(=O)NCCc2c[nH]c3ccccc23)cc1
3 | 26 nM | 11 nM |  |  | COc1ccc(NC(=O)c2ccc(S(=O)(=O)NCCc3c(-c4cc5ccccc5o4)[nH]c4ccccc34)cc2)cc1
4 | 50 nM | 13 nM |  |  | CCCCCc1ccc(S(=O)(=O)NCCc2c(-c3cnc4ccccc4c3)[nH]c3ccccc23)cc1
5 | 230 nM | 270 nM |  |  | CC(C)(C)c1ccc(-c2ccc(S(=O)(=O)NCCc3c[nH]c4ccccc34)cc2)cc1
6 | 1020 nM | 420 nM |  |  | CCCCCc1ccc(S(=O)(=O)NCCc2c[nH]c3ccccc23)cc1
7 | 58 nM | 25 nM |  |  | CCCCCc1ccc(S(=O)(=O)NCCc2c(-c3cccc(C)c3)[nH]c3ccccc23)cc1
8 | 78 nM | 10 nM | > 10000 nM | > 10000 nM | Cc1ccc(S(=O)(=O)NCCc2c(-c3cc4ccccc4o3)[nH]c3ccccc23)cc1
9 | 1090 nM | 1500 nM |  |  | COc1ccc(-c2ccc(S(=O)(=O)NCCc3c[nH]c4ccccc34)cc2)cc1
10 | 4000 nM | 3070 nM |  |  | CCCCc1ccc(S(=O)(=O)NCCc2c[nH]c3ccccc23)cc1
11 | 3300 nM |  |  |  | CCCCCc1ccc(S(=O)(=O)NCCc2c[nH]c3c(C)cccc23)cc1
12 | 112 nM | 42 nM |  |  | CCCCNC(=O)c1ccc(S(=O)(=O)NCCc2c(-c3cc4ccccc4o3)[nH]c3ccccc23)cc1
13 | 3200 nM | 3130 nM |  |  | CCCc1ccc(S(=O)(=O)NCCc2c[nH]c3ccccc23)cc1
14 |  | 300 nM |  |  | CC1=C(CC/C(C)=C/CC/C(C)=C/Cc2cc(O)ccc2O)C(C)(C)CCC1 [JASPAQUINOL]
15 | 132 nM | 28 nM |  |  | CCCCCc1ccc(S(=O)(=O)NCCc2c(-c3cc(OC)ccc3OC)[nH]c3ccccc23)cc1
16 | 161 nM | 30 nM |  |  | O=S(=O)(NCCc1c(-c2cc3ccccc3o2)[nH]c2ccccc12)c1ccc(Br)cc1
17 |  |  | > 10000 nM | 1070 nM | CCCCCc1ccc(S(=O)(=O)NCCCc2c[nH]c3ccccc23)cc1
18 | 164 nM | 37 nM | 8900 nM | > 10000 nM | CCCCCc1ccc(S(=O)(=O)NCCc2c(-c3ccc(OC)cc3)[nH]c3ccccc23)cc1
19 | 170 nM | 910 nM |  |  | CC(C)Cc1ccc(-c2ccc(S(=O)(=O)NCCc3c[nH]c4ccccc34)cc2)cc1
20 | 179 nM | 47 nM |  |  | O=S(=O)(NCCc1c(-c2cc3ccccc3o2)[nH]c2ccccc12)c1ccc(-c2ccncc2)cc1
21 |  | 3730 nM |  |  | CN(C)c1cccc2c(S(=O)(=O)NCCc3c[nH]c4ccccc34)cccc12
22 | 140 nM | 62 nM | > 3000 nM | > 10000 nM | CCCCCc1ccc(S(=O)(=O)NCCc2c(-c3ccccc3)[nH]c3ccccc23)cc1
23 |  | 110 nM |  |  | CCCCc1ccc(S(=O)(=O)NCCc2c(-c3ccc(OC)cc3)[nH]c3ccccc23)cc1
24 |  | > 10000 nM |  |  | COc1ccc(-c2[nH]c3ccccc3c2CCNS(=O)(=O)c2ccc(C(=O)O)cc2)cc1
25 | 1420 nM | 143 nM |  |  | CCCCCc1ccc(S(=O)(=O)NCCc2c(-c3cc4ccccc4o3)n(C)c3ccccc23)cc1

Row | IC50 [1] | IC50 [2] | IC50 [3] | IC50 [4] | SMILES
26 | 2900 nM |  |  |  | CCCCCc1ccc(S(=O)(=O)NCCc2c[nH]c3cc(F)ccc23)cc1
27 | 4050 nM | 440 nM |  |  | CN(CCO)C(=O)c1ccc(S(=O)(=O)NCCc2c(-c3cc4ccccc4o3)[nH]c3ccccc23)cc1
28 | 3900 nM |  |  |  | CCCCCc1ccc(S(=O)(=O)NCCc2c[nH]c3ccc(C)cc23)cc1
29 | 472 nM | 236 nM |  |  | CCCCCc1ccc(S(=O)(=O)NCCc2c[nH]c3cc(C(=O)OC)ccc23)cc1
30 | > 30000 nM | 24000 nM |  |  | CCCCCc1ccc(S(=O)(=O)NCCc2c[nH]c3cc(C(=O)O)ccc23)cc1
31 |  | 780 nM |  |  | CCCCCc1ccc(S(=O)(=O)NCCc2c[nH]c3ccc(-c4ccc[nH]4)cc23)cc1
32 |  | 1600 nM |  |  | CCCCCc1ccc(S(=O)(=O)NC(C)Cc2c[nH]c3ccccc23)cc1 (configuration not stated)
33 | 71 nM | 10 nM |  |  | CCCCCc1ccc(S(=O)(=O)NCCc2c(-c3ccc4oc5ccccc5c4c3)[nH]c3ccccc23)cc1
34 | 34 nM | 12 nM |  |  | O=C(NC1CCCCC1)c1ccc(S(=O)(=O)NCCc2c(-c3cc4ccccc4o3)[nH]c3ccccc23)cc1
35 | 320 nM | 450 nM |  |  | Cc1cccc(-c2ccc(S(=O)(=O)NCCc3c[nH]c4ccccc34)cc2)c1
36 | 470 nM | 260 nM |  |  | CCc1ccc(-c2ccc(S(=O)(=O)NCCc3c[nH]c4ccccc34)cc2)cc1
37 | 51 nM | 15 nM |  |  | O=C(Nc1ccccc1)c1ccc(S(=O)(=O)NCCc2c(-c3cc4ccccc4o3)[nH]c3ccccc23)cc1
38 | 780 nM | 110 nM |  |  | COc1ccc(-c2[nH]c3ccccc3c2CCNS(=O)(=O)c2ccc(C)cc2)cc1
39 |  | > 10000 nM |  |  | CCCCCc1ccc(S(=O)(=O)N(C)CCc2c[nH]c3ccccc23)cc1
40 | 17 nM | 8 nM |  |  | O=S(=O)(NCCCc1c(-c2cc3ccccc3o2)[nH]c2ccccc12)c1ccc(-c2ccccc2)cc1
41 |  |  | > 3000 nM | > 3000 nM | CCCCCc1ccc(S(=O)(=O)NCCc2c(-c3cc4ccccc4o3)[nH]c3ccccc23)cc1
42 | 247 nM | 27 nM |  |  | COc1ccc(-c2[nH]c3ccccc3c2CCNS(=O)(=O)c2ccc(-c3ccccc3)cc2)cc1
43 |  | > 10000 nM |  |  | CCCCCc1ccc(S(=O)(=O)N2CCC(c3c[nH]c4ccccc34)C2)cc1 (configuration not stated)
44 | 140 nM | 280 nM |  |  | CC(C)c1ccc(-c2ccc(S(=O)(=O)NCCc3c[nH]c4ccccc34)cc2)cc1
45 | 132 nM | 11 nM |  |  | CCCCCc1ccc(S(=O)(=O)NCCc2c(-c3ccc(C(F)(F)F)cc3)[nH]c3ccccc23)cc1
46 | 470 nM |  |  |  | Cc1ccc(-c2ccc(S(=O)(=O)NCCc3c[nH]c4ccccc34)cc2)cc1
47 | 6300 nM |  |  |  | CCCCCc1ccc(S(=O)(=O)NCCc2c[nH]c3ccc(F)cc23)cc1
48 | 382 nM | 76 nM |  |  | CN(C)CCN(C)C(=O)c1ccc(S(=O)(=O)NCCc2c(-c3cc4ccccc4o3)[nH]c3ccccc23)cc1
49 | 39 nM | 11 nM |  |  | CCCCCc1ccc(S(=O)(=O)NCCc2c(-c3ccc(OCC)cc3)[nH]c3ccccc23)cc1
50 | 200 nM | 530 nM |  |  | CCCCc1ccc(-c2ccc(S(=O)(=O)NCCc3c[nH]c4ccccc34)cc2)cc1

Row | SMILES | IC50 [1] | IC50 [2] | IC50 [3] | IC50 [4]
51 | Cc1ccc(S(=O)(=O)NCCc2c[nH]c3ccccc23)cc1 | > 10000 nM | > 10000 nM |  | 
52 | CCc1ccc(S(=O)(=O)NCCc2c[nH]c3ccccc23)cc1 | > 10000 nM | > 10000 nM |  | 
